{"source": "ChEMBL document CHEMBL4020842", "about": "“Discovery of N1-(4-((7-Cyclopentyl-6-(dimethylcarbamoyl)-7 H-pyrrolo[2,3- d]pyrimidin-2-yl)amino)phenyl)- N8-hydroxyoctanediamide as a Novel Inhibitor Targeting Cyclin-dependent Kinase 4/9 (CDK4/9) and Histone Deacetlyase1 (HDAC1) against Malignant Cancer” (J Med Chem, 2018)", "key": {"Histone deacetylase 1 [1]": {"molecular_target": "T1, Histone deacetylase 1 (Homo sapiens, UniProt Q13547)", "T1 sequence (Q13547 whole entry)": "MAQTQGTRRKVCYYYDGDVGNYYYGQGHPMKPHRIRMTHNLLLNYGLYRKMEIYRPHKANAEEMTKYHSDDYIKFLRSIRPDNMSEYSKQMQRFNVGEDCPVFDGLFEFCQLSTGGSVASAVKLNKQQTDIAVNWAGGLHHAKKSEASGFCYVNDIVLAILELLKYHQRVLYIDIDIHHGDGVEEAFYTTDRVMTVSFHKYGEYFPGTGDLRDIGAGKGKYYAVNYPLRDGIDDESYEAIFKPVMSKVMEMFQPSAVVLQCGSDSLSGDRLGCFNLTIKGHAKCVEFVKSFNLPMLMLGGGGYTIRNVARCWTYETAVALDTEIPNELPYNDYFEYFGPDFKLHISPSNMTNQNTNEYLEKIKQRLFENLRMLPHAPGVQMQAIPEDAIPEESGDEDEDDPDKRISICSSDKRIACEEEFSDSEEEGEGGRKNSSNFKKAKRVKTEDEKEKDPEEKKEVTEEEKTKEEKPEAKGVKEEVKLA", "assay": "Inhibition of HDAC1 in human MDA-MB-231 cells assessed as increase in acetylated-histone H3 level at 1 to 5 uM after 48 hrs by Western blot method", "format": "cell-based"}, "Histone deacetylase 1 [2]": {"molecular_target": "T1, Histone deacetylase 1", "assay": "Inhibition of HDAC1 in human T47D cells assessed as increase in p53 phosphorylation at Ser15 residue at 1 to 5 uM after 48 hrs by Western blot method", "format": "cell-based"}, "HepG2 [3]": {"system": "HepG2", "assay": "Induction of apoptosis in human HepG2 cells assessed as early apoptotic cells at 5 uM after 48 hrs by annexin V-FITC/propidium iodide staining based flow cytometry (reference value: 0.3%)", "format": "functional"}, "CDK4/CDK9 (Homo sapiens) [4]": {"molecular_target": "T2, CDK4/CDK9 (Homo sapiens) (UniProt P11802+P50750)", "T2 sequence (P11802 whole entry, looked up)": "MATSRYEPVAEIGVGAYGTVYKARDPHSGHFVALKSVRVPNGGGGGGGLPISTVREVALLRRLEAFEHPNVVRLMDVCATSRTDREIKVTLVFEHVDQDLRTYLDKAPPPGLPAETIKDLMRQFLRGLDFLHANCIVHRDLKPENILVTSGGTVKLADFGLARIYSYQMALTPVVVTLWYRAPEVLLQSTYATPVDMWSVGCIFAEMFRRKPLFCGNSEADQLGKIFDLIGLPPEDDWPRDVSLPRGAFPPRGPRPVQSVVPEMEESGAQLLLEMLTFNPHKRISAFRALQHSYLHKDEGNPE", "T2 sequence (P50750 whole entry, looked up)": "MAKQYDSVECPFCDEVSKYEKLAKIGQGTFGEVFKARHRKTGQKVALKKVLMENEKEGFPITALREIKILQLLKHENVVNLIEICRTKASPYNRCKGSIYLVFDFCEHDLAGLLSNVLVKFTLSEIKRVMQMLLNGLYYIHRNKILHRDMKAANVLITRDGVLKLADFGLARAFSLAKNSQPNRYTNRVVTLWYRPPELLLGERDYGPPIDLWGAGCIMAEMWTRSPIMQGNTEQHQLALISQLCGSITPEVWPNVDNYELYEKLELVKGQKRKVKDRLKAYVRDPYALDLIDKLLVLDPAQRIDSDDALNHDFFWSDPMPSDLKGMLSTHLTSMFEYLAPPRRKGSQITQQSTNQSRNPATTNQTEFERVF", "assay": "Inhibition of CDK4/CDK9 in human A549 cells assessed as reduction in Rb phosphorylation at Ser807/811 residues at 1 uM after 48 hrs by Western blot method", "format": "cell-based"}, "MDA-MB-231 [5]": {"system": "MDA-MB-231", "assay": "Cytotoxicity against human MDA-MB-231 cells assessed as reduction in cell viability after 72 hrs by CCK8 assay", "format": "functional, cell-based", "details": "MDA-MB-231, 72 h"}, "[6]": {"molecular_target": "Cyclin-dependent kinase 5/CDK5 activator 1 (Homo sapiens) (UniProt Q00535+Q15078)", "sequence (Q00535 whole entry)": "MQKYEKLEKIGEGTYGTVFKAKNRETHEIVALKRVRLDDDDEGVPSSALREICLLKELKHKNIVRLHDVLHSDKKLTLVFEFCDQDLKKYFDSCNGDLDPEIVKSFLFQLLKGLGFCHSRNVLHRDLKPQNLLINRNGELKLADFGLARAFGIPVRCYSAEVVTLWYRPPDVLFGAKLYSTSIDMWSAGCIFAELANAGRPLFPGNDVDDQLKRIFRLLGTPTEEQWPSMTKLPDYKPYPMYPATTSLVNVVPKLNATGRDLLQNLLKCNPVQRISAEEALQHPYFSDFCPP", "sequence (Q15078 99-307 partner limits assumed)": "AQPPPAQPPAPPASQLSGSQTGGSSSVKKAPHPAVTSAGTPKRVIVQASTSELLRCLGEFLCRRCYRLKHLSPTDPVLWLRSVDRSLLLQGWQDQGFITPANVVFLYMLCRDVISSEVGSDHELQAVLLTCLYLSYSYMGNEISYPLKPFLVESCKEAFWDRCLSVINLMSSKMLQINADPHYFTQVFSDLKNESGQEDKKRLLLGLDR", "assay": "Inhibition of recombinant human full length N-terminal 6His-tagged CDK5/N-terminal GST-tagged p25 co-expressed in baculovirus infected sf21 cells at 1 uM using histone H1 substrate in presence of [gamma33P]ATP after 10 mins by scintillation counting method relative to control"}, "T47D [7]": {"system": "T47D", "assay": "Induction of apoptosis in human T47D cells assessed as early apoptotic cells at 1 uM after 48 hrs by annexin V-FITC/propidium iodide staining based flow cytometry (reference value: 7.7%)", "format": "functional"}, "A549 [8]": {"system": "A549", "assay": "Induction of apoptosis in human A549 cells assessed as live cells at 10 uM after 48 hrs by annexin V-FITC/propidium iodide staining based flow cytometry (reference value: 92.7%)", "format": "functional"}, "T47D [9]": {"system": "T47D", "assay": "Cell cycle arrest in human T47D cells assessed as accumulation at G0/G1 phase at 625 nM after 24 hrs by propidium iodide staining based flow cytometry", "format": "functional", "outline": "(§1)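 Cells were exposed for 24 h to a range of concentrations (625 nM, 2.5 and 10 µM), with DMSO vehicle as control. They were then stained with propidium iodide and analysed by flow cytometry to obtain the percentages of cells in G0/G1, S and G2 phases.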"}, "MDA-MB-231 [10]": {"system": "MDA-MB-231", "assay": "Induction of apoptosis in human MDA-MB-231 cells assessed as early apoptotic cells at 5 uM after 48 hrs by annexin V-FITC/propidium iodide staining based flow cytometry (reference value: 0.4%)", "format": "functional"}, "Hep 3B2 [11]": {"system": "Hep 3B2", "assay": "Induction of apoptosis in human Hep3B cells assessed as early apoptotic cells at 5 uM after 48 hrs by annexin V-FITC/propidium iodide staining based flow cytometry (reference value: 1.91%)", "format": "functional"}, "NCI-H460 [12]": {"system": "NCI-H460", "assay": "Induction of apoptosis in human NCI-H460 cells assessed as necrotic cells at 10 uM after 48 hrs by annexin V-FITC/propidium iodide staining based flow cytometry (reference value: 1.34%)", "format": "functional"}, "[13]": {"assay": "Lipophilicity, log D of the compound at pH 7.4 by HPLC based shake flask method", "format": "physicochemical", "details": "buffer"}, "A549 [14]": {"system": "A549", "assay": "Induction of apoptosis in human A549 cells assessed as late apoptotic cells at 1 uM after 48 hrs by annexin V-FITC/propidium iodide staining based flow cytometry (reference value: 0.88%)", "format": "functional"}, "Histone deacetylase 1 [15]": {"molecular_target": "T1, Histone deacetylase 1", "assay": "Inhibition of HDAC1 (unknown origin)"}, "[16]": {"assay": "Tmax in Sprague-Dawley rat at 20 mg/kg, ip administered as single dose by HPLC analysis", "format": "ADME, organism-based", "details": "in vivo"}, "Histone deacetylase 1 [17]": {"molecular_target": "T1, Histone deacetylase 1", "assay": "Inhibition of HDAC1 in human MDA-MB-231 cells assessed as increase in p53 phosphorylation at Ser15 residue at 1 to 5 uM after 48 hrs by Western blot method", "format": "cell-based"}, "CDK4/CDK9 (Homo sapiens) [18]": {"molecular_target": "T2, CDK4/CDK9 (Homo sapiens)", "assay": "Inhibition of CDK4/CDK9 in human T47D cells assessed as reduction in Rb phosphorylation at Ser807/811 residues at 1 uM after 48 hrs by Western blot method", "format": "cell-based"}, "[19]": {"assay": "Apparent volume of distribution at steady state in Sprague-Dawley rat at 20 mg/kg, iv administered as single dose by HPLC analysis", "format": "ADME, organism-based", "details": "in vivo, read-out: Vdss(app)"}, "[20]": {"assay": "Half life in Sprague-Dawley rat at 20 mg/kg, po administered as single dose by HPLC analysis", "format": "ADME, organism-based", "details": "in vivo"}, "[21]": {"assay": "AUC (0 to infinity) in Sprague-Dawley rat at 20 mg/kg, po administered as single dose by HPLC analysis", "format": "ADME, organism-based", "parameters": "dose 20 mg/kg, time infinity, route oral", "details": "in vivo"}, "HepG2 [22]": {"system": "HepG2", "assay": "Induction of apoptosis in human HepG2 cells assessed as early apoptotic cells at 1 uM after 48 hrs by annexin V-FITC/propidium iodide staining based flow cytometry (reference value: 0.3%)", "format": "functional"}, "NCI-H460 [23]": {"system": "NCI-H460", "assay": "Induction of apoptosis in human NCI-H460 cells assessed as live cells at 10 uM after 48 hrs by annexin V-FITC/propidium iodide staining based flow cytometry (reference value: 97.3%)", "format": "functional"}, "T47D [24]": {"system": "T47D", "assay": "Cell cycle arrest in human T47D cells assessed as decrease in S-phase at 625 nM after 24 hrs by propidium iodide staining based flow cytometry", "format": "functional", "outline": "as §1"}, "T47D [25]": {"system": "T47D", "assay": "Downregulation of CDK4 protein expression in human T47D cells after 48 hrs by Western blot method", "format": "functional, cell-based", "outline": "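Treated cells were lysed and CDK4 and cyclin D1 protein levels were assessed by Western blot.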"}, "[26]": {"assay": "Cmax in Sprague-Dawley rat at 20 mg/kg, ip administered as single dose by HPLC analysis", "format": "ADME, organism-based", "parameters": "dose 20 mg/kg, route intraperitoneal", "details": "in vivo"}, "MDA-MB-468": {"system": "MDA-MB-468", "assay": "Cytotoxicity against human MDA-MB-468 cells assessed as reduction in cell viability after 72 hrs by CCK8 assay", "format": "functional, cell-based", "details": "MDA-MB-468, 72 h"}, "A549 [27]": {"system": "A549", "assay": "Induction of apoptosis in human A549 cells assessed as early apoptotic cells at 1 uM after 48 hrs by annexin V-FITC/propidium iodide staining based flow cytometry (reference value: 0.41%)", "format": "functional"}, "HepG2 [28]": {"system": "HepG2", "assay": "Downregulation of CDK4 protein expression in human HepG2 cells after 48 hrs by Western blot method", "format": "functional, cell-based"}, "Hep 3B2 [29]": {"system": "Hep 3B2", "assay": "Cytotoxicity against human Hep3B cells assessed as reduction in cell viability after 72 hrs by CCK8 assay"}, "MDA-MB-231 [30]": {"system": "MDA-MB-231", "assay": "Induction of apoptosis in human MDA-MB-231 cells assessed as necrotic cells at 5 uM after 48 hrs by annexin V-FITC/propidium iodide staining based flow cytometry (reference value: […])", "format": "functional"}, "Aurora kinase A": {"molecular_target": "Aurora kinase A (Homo sapiens, UniProt O14965)", "sequence (O14965 whole entry)": "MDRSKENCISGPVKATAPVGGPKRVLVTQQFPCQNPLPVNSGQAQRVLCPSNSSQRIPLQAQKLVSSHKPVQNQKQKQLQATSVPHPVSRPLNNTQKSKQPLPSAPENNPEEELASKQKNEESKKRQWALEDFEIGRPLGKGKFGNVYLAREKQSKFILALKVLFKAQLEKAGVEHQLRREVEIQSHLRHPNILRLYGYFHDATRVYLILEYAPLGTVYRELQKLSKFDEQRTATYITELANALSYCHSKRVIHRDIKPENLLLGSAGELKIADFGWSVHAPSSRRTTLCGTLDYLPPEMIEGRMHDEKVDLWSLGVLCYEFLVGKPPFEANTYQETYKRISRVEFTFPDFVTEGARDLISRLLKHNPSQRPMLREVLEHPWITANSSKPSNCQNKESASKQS", "assay": "Inhibition of recombinant human full length C-terminal 6His-tagged Aurora-A expressed in baculovirus infected sf21 cells using kemptide substrate in presence of [gamma33P]ATP after 10 mins by scintillation counting method"}, "4T1 [31]": {"system": "4T1", "assay": "Antitumor activity against mouse Fluc-labeled 4T1 cells implanted in Balb/c mouse assessed as tumor growth inhibition at 130 mg/kg, ip administered daily for 18 days measured after 8 to 25 days by bioluminescence assay relative to control", "format": "functional", "details": "4T1, ip, read-out: TGI"}, "4T1 [32]": {"system": "4T1", "assay": "Cytotoxicity against mouse 4T1 cells assessed as reduction in cell viability after 72 hrs by CCK8 assay", "format": "functional, cell-based", "details": "4T1, 72 h"}}, "note": "Active and inactive are the calls of the source. The rule behind the calls is not given here.", "data": [{"smiles": "CN(C)C(=O)c1cc2cnc(Nc3ccc(NC(=O)CCCCCCC(=O)NO)cc3)nc2n1C1CCCC1", "values": [{"measurement": "inhibition", "setting": "Histone deacetylase 1 [1]", "result": "Active"}, {"measurement": "inhibition", "setting": "Histone deacetylase 1 [2]", "result": "Active"}, {"measurement": "Activity", "setting": "HepG2 [3]", "result": 7.31, "unit": "%"}, {"measurement": "inhibition", "setting": "CDK4/CDK9 (Homo sapiens) [4]", "result": "Active"}, {"measurement": "IC50", "setting": "MDA-MB-231 [5]", "result": 1.86, "unit": "µM"}, {"measurement": "inhibition", "setting": "[6]", "result": 78, "unit": "%"}, {"measurement": "Activity", "setting": "T47D [7]", "result": 4.5, "unit": "%"}, {"measurement": "Activity", "setting": "A549 [8]", "result": 59.8, "unit": "%"}, {"measurement": "Activity", "setting": "T47D [9]", "result": "Active"}, {"measurement": "Activity", "setting": "MDA-MB-231 [10]", "result": 2.57, "unit": "%"}, {"measurement": "Activity", "setting": "Hep 3B2 [11]", "result": 6.52, "unit": "%"}, {"measurement": "Activity", "setting": "NCI-H460 [12]", "result": 5.58, "unit": "%"}, {"measurement": "logD", "setting": "[13]", "result": 2.02}, {"measurement": "Activity", "setting": "A549 [14]", "result": 1.93, "unit": "%"}, {"measurement": "IC50", "setting": "Histone deacetylase 1 [15]", "result": 0.0022, "unit": "µM"}, {"measurement": "Tmax", "setting": "[16]", "result": 0.262, "unit": "h"}, {"measurement": "inhibition", "setting": "Histone deacetylase 1 [17]", "result": "Active"}, {"measurement": "inhibition", "setting": "CDK4/CDK9 (Homo sapiens) [18]", "result": "Active"}, {"measurement": "Vd", "setting": "[19]", "result": 49, "unit": "L/kg"}, {"measurement": "half-life", "setting": "[20]", "result": 14.9, "unit": "h"}, {"measurement": "AUC(0-inf)", "setting": "[21]", "result": 1130, "unit": "ng·h/mL"}, {"measurement": "Activity", "setting": "HepG2 [22]", "result": 2.6, "unit": "%"}, {"measurement": "Activity", "setting": "NCI-H460 [23]", "result": 79.6, "unit": "%"}, {"measurement": "Activity", "setting": "T47D [24]", "result": "Active"}, {"measurement": "Activity", "setting": "T47D [25]", "result": "Dose-dependent effect"}, {"measurement": "Cmax", "setting": "[26]", "result": 360, "unit": "ng/mL"}, {"measurement": "IC50", "setting": "MDA-MB-468", "result": 1.82, "unit": "µM"}, {"measurement": "Activity", "setting": "A549 [27]", "result": 0.57, "unit": "%"}, {"measurement": "Activity", "setting": "HepG2 [28]", "result": "Dose-dependent effect"}, {"measurement": "IC50", "setting": "Hep 3B2 [29]", "result": 1.24, "unit": "µM"}, {"measurement": "Activity", "setting": "MDA-MB-231 [30]", "result": 1.36, "unit": "%"}, {"measurement": "IC50", "setting": "Aurora kinase A", "result": 0.012, "unit": "µM"}, {"measurement": "inhibition in vivo at 130 mg/kg", "setting": "4T1 [31]", "result": 84.8, "unit": "%"}, {"measurement": "IC50", "setting": "4T1 [32]", "result": 1.11, "unit": "µM"}]}]}
